Measured values from ChEMBL document CHEMBL3232705, “Discovery of isoquinolinone indole acetic acids as antagonists of chemoattractant receptor homologous molecule expressed on Th2 cells (CRTH2) for the treatment of allergic inflammatory diseases” (J Med Chem, 2014).
Calls of active or inactive are those of the source. No cut-off for these calls is given here.

Key:
[1] = Clearance in rat at 2 mg/kg, iv and 10 mg/kg, po; assay type: ADME, organism-based; conditions: in vivo
[2] = Oral bioavailability in rat at 10 mg/kg; assay type: ADME, organism-based; conditions: in vivo
[3] = biological target: T1, Prostaglandin D2 receptor 2 (Homo sapiens, UniProt Q9Y5Y4); test: Antagonist activity at human recombinant CRTh2 expressed in CHO-K1 cells by cAMP TR FRET assay; assay type: functional, cell-based
T1 sequence (Q9Y5Y4 whole entry): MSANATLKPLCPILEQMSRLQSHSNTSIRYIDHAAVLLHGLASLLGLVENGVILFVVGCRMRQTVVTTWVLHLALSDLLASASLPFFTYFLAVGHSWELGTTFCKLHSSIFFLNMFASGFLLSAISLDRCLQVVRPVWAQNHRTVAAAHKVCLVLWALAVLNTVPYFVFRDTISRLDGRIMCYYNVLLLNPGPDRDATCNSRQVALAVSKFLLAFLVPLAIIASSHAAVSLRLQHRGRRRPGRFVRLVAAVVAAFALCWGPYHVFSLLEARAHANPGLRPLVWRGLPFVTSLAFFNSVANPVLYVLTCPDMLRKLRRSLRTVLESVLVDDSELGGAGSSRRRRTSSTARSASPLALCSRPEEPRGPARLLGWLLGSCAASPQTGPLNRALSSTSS

Rattus norvegicus [4] = test: Oral bioavailability in rat; conditions: in vivo
Mus musculus [5] = test: Antiallergic inflammatory activity in oxazolone induced contact hypersensitivity mouse model assessed as reduction ear swelling at 3 mg/kg, po prior to oxazolone and 7 hrs post challenge measured after 24 hrs; assay type: functional
Summary of the method: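 Mice sensitized on the shaved abdomen with 2% oxazolone in ethanol one week before challenge. Dosed orally 1 h before the left ear was challenged with 10 μL of 2% oxazolone (ethanol on the right ear as control), then redosed 7 h after challenge. Ear thickness measured by micrometer; swelling taken as 24 h post-challenge minus pre-challenge thickness. Unpaired t test.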

Rattus norvegicus [6] = species on record: Rattus norvegicus; test: Clearance in rat; conditions: in vivo
[7] = Cmax in dog at 10 mg/kg, po; assay type: ADME, organism-based, Canis lupus familiaris; parameters: dose 10 mg/kg, route oral; conditions: in vivo
Summary of the method: (§1)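 Single intravenous dose of 2 mg/kg and single oral dose of 10 mg/kg, given separately, in rat, dog and monkey. Clearance and half-life taken from the iv arm; Cmax from the oral arm.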

[8] = Plasma clearance in rat at 5 mg/kg, iv measured after 24 hrs by LC-MS analysis; assay type: ADME, organism-based; parameters: dose 5 mg/kg, route intravenous
Summary of the method: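 Bile duct-cannulated rats received a single iv dose of 5 mg/kg. Average plasma clearance was determined, and parent drug was quantified in bile and urine collected over 24 h.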

[9] = Clearance in dog at 2 mg/kg, iv; assay type: ADME, organism-based, Canis lupus familiaris; parameters: dose 2 mg/kg, route intravenous; conditions: in vivo; summary of the method: as §1
[10] = Oral bioavailability in monkey at 10 mg/kg; assay type: ADME, organism-based, Macaca mulatta; conditions: rhesus monkey, in vivo
[11] = Metabolic clearance in dog hepatocytes measured per 10^6 cells; assay type: ADME, cell-based, Canis lupus familiaris, Hepatocyte; conditions: read-out: CLH
Rattus norvegicus [12] = test: In vivo intrinsic biliary clearance in rat; assay type: ADME, organism-based, Bile
[13] = Metabolic clearance in rat hepatocytes measured per 10^6 cells; assay type: ADME, cell-based, Hepatocyte; conditions: read-out: CLH
Hepatocyte [14] = test: In vitro intrinsic biliary clearance in sandwich cultured rat hepatocytes measured; assay type: ADME, cell-based, Bile
Summary of the method: (§2)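 Sandwich-cultured hepatocytes incubated with substrate at 1–50 μM (rat) or 1–10 μM (human), with and without Ca2+. Biliary excretion taken as the difference in cellular accumulation between the two conditions. Intrinsic biliary clearance calculated as amount excreted into bile divided by substrate concentration over time.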

[15] = Volume of distribution at steady state in dog at 2 mg/kg, iv; assay type: ADME, organism-based, Canis lupus familiaris; parameters: dose 2 mg/kg, route intravenous; conditions: in vivo, read-out: Vdss
[16] = Cmax in monkey at 10 mg/kg, po; assay type: ADME, organism-based, Macaca mulatta; parameters: dose 10 mg/kg, route oral; conditions: rhesus monkey, in vivo; summary of the method: as §1
[17] = Oral bioavailability in dog at 10 mg/kg; assay type: ADME, organism-based, Canis lupus familiaris; conditions: in vivo
[18] = Metabolic clearance in monkey hepatocytes measured per 10^6 cells; assay type: ADME, cell-based, Macaca mulatta, Hepatocyte; conditions: rhesus monkey, read-out: CLH
[19] = Drug excretion in dog feces assessed as drug recovery at 5 mg/kg, iv measured after 24 hrs by LC-MS analysis; assay type: ADME, organism-based, Canis lupus familiaris; parameters: dose 5 mg/kg, route intravenous; conditions: faeces, read-out: Drug recovery
Summary of the method: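 Dogs given a single intravenous dose of 5 mg/kg; unchanged parent drug measured in the feces.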

[20] = Volume of distribution at steady state in monkey at 2 mg/kg, iv; assay type: ADME, organism-based, Macaca mulatta; parameters: dose 2 mg/kg, route intravenous; conditions: rhesus monkey, in vivo, read-out: Vdss
Hepatocyte [21] = test: In vitro intrinsic biliary clearance in sandwich cultured human hepatocytes measured; assay type: ADME, cell-based, Bile; summary of the method: as §2
[22] = Half life in dog at 2 mg/kg, iv; assay type: ADME, organism-based, Canis lupus familiaris; parameters: dose 2 mg/kg, route intravenous; conditions: in vivo; summary of the method: as §1
[23] = Half life in monkey at 2 mg/kg, iv; assay type: ADME, organism-based, Macaca mulatta; parameters: dose 2 mg/kg, route intravenous; conditions: rhesus monkey, in vivo; summary of the method: as §1
[24] = Clearance in monkey at 2 mg/kg, iv; assay type: ADME, organism-based, Macaca mulatta; parameters: dose 2 mg/kg, route intravenous; conditions: rhesus monkey, in vivo; summary of the method: as §1
[25] = Drug excretion in rat bile assessed as drug recovery at 5 mg/kg, iv measured after 24 hrs by LC-MS analysis; assay type: ADME, organism-based; parameters: dose 5 mg/kg, route intravenous; conditions: read-out: Drug recovery
Summary of the method: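 Bile duct-cannulated rats given a single iv dose of 5 mg/kg; parent drug recovered in bile and urine over 24 h.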

Mus musculus [26] = test: Antiallergic activity in house dust mite-induced allergic airway disease BALB/c mouse model assessed as reduction in airway inflammation at 1 mg/kg, ip qd after 17 days; assay type: functional, organism-based; parameters: dose 1 mg/kg

## Cc1c(-c2ccc(=O)n(Cc3ccccc3)c2)c2cc(F)ccc2n1CC(=O)O
[1]
  clearance: 15 mL/min/kg
[2]
  bioavailability: < 10%

## Cc1c(Cc2ccc(=O)n(CCCC(F)(F)F)n2)c2cc(F)ccc2n1CC(=O)O
[3]
  IC50: 11 nM

## Cc1c(-c2cn(CCCC(F)(F)F)c(=O)c3ccccc23)c2cc(F)ccc2n1CC(=O)O
Rattus norvegicus [4]
  bioavailability: < 5%
Mus musculus [5]
  inhibition in vivo at 3 mg/kg: 30.4%
[3]
  IC50: 1 nM
Rattus norvegicus [6]
  clearance: 35 mL/min/kg

## Cc1c(-c2ccc(=O)n(C(C)C)c2)c2cc(Cl)ccc2n1CC(=O)O
[3]
  IC50: 195 nM

## Cc1c(-c2cn(CC(F)(F)F)c(=O)c3ccccc23)c2cc(F)ccc2n1CC(=O)O
Rattus norvegicus [4]
  bioavailability: 35%
Mus musculus [5]
  inhibition in vivo at 3 mg/kg: 32.8%
Rattus norvegicus [6]
  clearance: 20 mL/min/kg

## Cc1c(-c2cn(CC(F)(F)F)c(=O)c3c2CCCC3)c2cc(F)ccc2n1CC(=O)O
[3]
  IC50: 1000 nM

## Cc1c(-c2cn(Cc3ccccc3)c(=O)c3c2CCCC3)c2cc(F)ccc2n1CC(=O)O
[3]
  IC50: 192 nM

## Cc1c(-c2cn(Cc3ccccc3)c(=O)c3ccccc23)c2cc(F)ccc2n1CC(=O)O
[3]
  IC50: 14 nM

## Cc1c(-c2ccc(=O)n(CC(F)(F)F)c2)c2cc(F)ccc2n1CC(=O)O
[3]
  IC50: 84 nM

## Cc1c(-c2ccc(OCCCC(F)(F)F)nc2)c2cc(F)ccc2n1CC(=O)O
[3]
  IC50: 689 nM

## Cc1c(-c2ccc(=O)n(Cc3cccc(F)c3F)c2)c2cc(F)ccc2n1CC(=O)O
[3]
  IC50: 0.8 nM

## Cc1c(Cc2ccc(=O)n(CCCC(F)(F)F)c2)c2cc(F)ccc2n1CC(=O)O
[3]
  IC50: 150 nM

## Cc1c(Cc2ccc(=O)n(Cc3ccc(F)cc3F)n2)c2cc(F)ccc2n1CC(=O)O
[7]
  Cmax: 716 ng/mL
[8]
  clearance: 14 mL/min/kg
[9]
  clearance: 20 mL/min/kg
[10]
  bioavailability: 12%
[11]
  hepatocyte CLint: < 5 µL/min/1e6 cells
Rattus norvegicus [12]
  CL: 3.8 mL/min/kg
[13]
  hepatocyte CLint: < 5 µL/min/1e6 cells
Hepatocyte [14]
  CLH: < 2.6 µL/min/µg
[15]
  Vd: 0.4 L/kg
[16]
  Cmax: 246 ng/mL
[17]
  bioavailability: 8%
[18]
  hepatocyte CLint: < 5 µL/min/1e6 cells
[19]
  dose excreted at 24 h: > 90%
[20]
  Vd: 0.4 L/kg
Hepatocyte [21]
  CLH: < 1 µL/min/µg
[22]
  half-life: 138 min
[23]
  half-life: 138 min
[24]
  clearance: 21 mL/min/kg
[25]
  dose excreted at 24 h: 27%

## Cc1c(Cc2ccc(=O)n(Cc3ccc(F)cc3)n2)c2cc(F)ccc2n1CC(=O)O
[3]
  IC50: 6 nM

## Cc1c(-c2cn(CC(C)(C)C)c(=O)c3ccccc23)c2cc(F)ccc2n1CC(=O)O
Mus musculus [5]
  inhibition in vivo at 3 mg/kg: 47.4%

## Cc1ccc2c(c1)c(-c1ccc(=O)n(CC(F)(F)F)c1)c(C)n2CC(=O)O
[3]
  IC50: 1120 nM

## COc1ccc2c(c1)c(-c1ccc(=O)n(CC(F)(F)F)c1)c(C)n2CC(=O)O
[3]
  IC50: 2000 nM

## Cc1c(Cc2ccc(=O)n(CC(F)(F)F)n2)c2cc(F)ccc2n1CC(=O)O
[3]
  IC50: 18 nM

## Cc1c(-c2ccc(=O)n(Cc3c(F)cccc3F)c2)c2ccccc2n1CC(=O)O
[3]
  IC50: 21 nM

## Cc1c(Cc2ccc(=O)n(Cc3ccc(F)cc3F)c2)c2cc(F)ccc2n1CC(=O)O
[3]
  IC50: 4 nM
[1]
  clearance: 32 mL/min/kg
[2]
  bioavailability: 4%

## Cc1c(-c2ccc(=O)n(Cc3ccc(F)cc3F)c2)c2cc(F)ccc2n1CC(=O)O
[3]
  IC50: 17 nM

## Cc1c(-c2ccc(=O)n(C(C)C)c2)c2cc(F)ccc2n1CC(=O)O
[3]
  IC50: 70 nM

## Cc1c(-c2ccc(=O)n(CCCC(F)(F)F)c2)c2cc(F)ccc2n1CC(=O)O
[3]
  IC50: 16 nM

## Cc1c(-c2ccc(=O)n(C(C)C)c2)c2ccccc2n1CC(=O)O
[3]
  IC50: 556 nM

## Cc1c(Cc2ccc(=O)n(Cc3cc(F)ccc3F)n2)c2cc(F)ccc2n1CC(=O)O
[3]
  IC50: 2 nM

## Cc1c(Cc2ccc(=O)n(Cc3cccc(F)c3)n2)c2cc(F)ccc2n1CC(=O)O
[3]
  IC50: 8 nM

## C[C@@H]1C[C@H]2[C@@H]3CCC4=CC(=O)C=C[C@]4(C)[C@@]3(F)[C@@H](O)C[C@]2(C)[C@@]1(O)C(=O)CO
Mus musculus [26]
  inhibition: Active

## Cc1c(Cc2ccc(=O)n(CC(F)(F)F)c2)c2cc(F)ccc2n1CC(=O)O
[3]
  IC50: 52 nM
[1]
  clearance: 7 mL/min/kg
[2]
  bioavailability: 20%

## Cc1c(-c2ccc(=O)n(Cc3c(F)cccc3F)c2)c2cc(F)ccc2n1CC(=O)O
[3]
  IC50: 6 nM

## Cc1c(-c2ccc(=O)n(CC(F)(F)F)c2)c2cc(Cl)ccc2n1CC(=O)O
[3]
  IC50: 148 nM
